Measurements taken from ChEMBL document CHEMBL4229356, “Synthesis and antikinetoplastid evaluation of bis(benzyl)spermidine derivatives” (Eur J Med Chem, 2018).

Experiments:
[1] = system: Trypanosoma brucei gambiense; experiment: Trypanocidal activity against Trypanosoma brucei gambiense FeoITMAP/1893 after 72 hrs by resazurin dye based assay; assay type: functional, organism-based; conditions: FeoITMAP/1893, 72 h
In short: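 T. b. gambiense Feo was grown in supplemented IMDM with 10% FBS. Cells at 4.10⁴/mL were exposed 72 h at 37 °C, 5% CO2 in the dark to two-fold dilutions. Resazurin (450 µM solution) was added for 6 h and read at OD570/OD600. Result given as IC50; pentamidine was the reference.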

[2] = Selectivity index, ratio of CC50 for mouse RAW264.7 cells to IC50 for Trypanosoma brucei gambiense FeoITMAP/1893; assay type: toxicity; conditions: read-out: Ratio CC50/IC50
Leishmania donovani [3] = experiment: Antiparasitic activity against Leishmania donovani LV9 axenic amastigotes incubated for 72 hrs by resazurin dye based assay; assay type: functional, organism-based; conditions: LV9, 72 h
In short: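 LV9 axenic amastigotes were derived from promastigotes in M-199 at pH 5.5, 37 °C, 5% CO2, and used in log phase. Cells at 10⁶/mL were exposed 72 h to two-fold dilutions from 100 to 0.02 μM. Resazurin was then added for 24 h in the dark and read at OD570/OD600. IC50 is relative to excipient-only controls; miltefosine was the reference.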

Leishmania donovani [4] = experiment: Antiparasitic activity against Leishmania donovani LV9 axenic intramacrophage amastigotes infected in mouse RAW264.7 cells incubated for 48 hrs by Sybr Green 1 dye based fluorescence assay; assay type: functional, organism-based; conditions: LV9, RAW264.7, 48 h
In short: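 RAW 264.7 cells at 2.10⁴/well were infected 24 h with axenic amastigotes at a 16:1 parasite to macrophage ratio, then extracellular parasites were removed. Cells were treated 48 h with two-fold dilutions from 100 µM. They were then lysed (freeze-thaw, proteinase K, 55 °C overnight) and total DNA read by SYBR Green I fluorescence against untreated infected cells. Result given as IC50.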

[5] = Cytotoxicity against mouse RAW264.7 cells assessed as reduction in cell viability after 48 hrs by resazurin assay; assay type: cell-based
In short: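 RAW 264.7 macrophages at 2.10⁴/well were preincubated 24 h, then exposed 48 h at 37 °C, 5% CO2 to two-fold dilutions in DMEM. Resazurin was added for 4 h in the dark and read at OD570/OD600. Result given as CC50.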

[6] = Selectivity index, ratio of CC50 for mouse RAW264.7 cells to IC50 for Leishmania donovani LV9 axenic amastigotes incubated for 72 hrs by resazurin dye based assay; assay type: toxicity; conditions: read-out: Ratio CC50/IC50
[7] = system: Trypanosoma brucei brucei; experiment: Antitrypanosomal activity against Trypanosoma brucei brucei CMP infected in Swiss mouse assessed as change in mean survival time at 100 mg/kg, ip administered as single dose measured up to 30 days; assay type: functional
In short: (§1)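 Swiss mice infected ip with 10,000 T. b. brucei CMP trypanosomes, randomly grouped (six per batch), then given one ip dose of 100 or 10 mg/kg; controls received pentamidine, melarsamine or excipient. Parasitemia followed at days 2, 3, 4 and 30; deaths recorded by day post-treatment; efficacy as mean survival time minus that of excipient-treated controls (days ± SD).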

Mus musculus = experiment: Toxicity in Swiss mouse assessed as death at 100 mg/kg, ip administered as single dose measured up to 30 days; assay type: organism-based; conditions: in vivo, 720 h; in short: as §1
[8] = Selectivity index, ratio of CC50 for mouse RAW264.7 cells to IC50 for Leishmania donovani LV9 axenic intramacrophage amastigotes infected in mouse RAW264.7 cells; assay type: toxicity, cell-based; conditions: read-out: Ratio CC50/IC50
[9] = Stability in human plasma by HPLC analysis; assay type: ADME, cell-free; conditions: read-out: Stability
In short: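 Human plasma was diluted 10-fold in PBS and incubated with 1 mM compound solutions for 0, 2 and 12 h at 37 °C. Samples were quenched with ice-cold acetonitrile, centrifuged, filtered and analysed by C18 reversed-phase HPLC at 25 °C.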

[10] = target: Trypanothione reductase (Trypanosoma brucei brucei) (UniProt P39051); experiment: Inhibition of Trypanosoma brucei trypanothione reductase at 40 uM using 40 uM TS2 as substrate in presence of NADPH by spectrophotometric method relative to control
Sequence of Trypanothione reductase (Trypanosoma brucei brucei) (P39051 whole entry, looked up): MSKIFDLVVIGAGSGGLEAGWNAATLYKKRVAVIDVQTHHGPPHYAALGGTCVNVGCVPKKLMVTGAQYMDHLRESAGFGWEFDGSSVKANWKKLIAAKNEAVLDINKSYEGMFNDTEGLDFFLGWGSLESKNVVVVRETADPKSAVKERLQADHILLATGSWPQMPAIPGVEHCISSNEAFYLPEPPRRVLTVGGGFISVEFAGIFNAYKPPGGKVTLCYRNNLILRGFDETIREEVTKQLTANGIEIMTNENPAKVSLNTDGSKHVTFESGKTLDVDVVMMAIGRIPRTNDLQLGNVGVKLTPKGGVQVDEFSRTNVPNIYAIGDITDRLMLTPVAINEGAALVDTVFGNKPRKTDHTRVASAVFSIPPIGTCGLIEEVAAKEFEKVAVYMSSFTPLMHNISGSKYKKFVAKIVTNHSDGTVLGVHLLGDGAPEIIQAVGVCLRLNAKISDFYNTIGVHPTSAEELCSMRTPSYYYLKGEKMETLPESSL
In short: (§2)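 Recombinant T. brucei TryR (5-10 mU) in 40 mM Hepes, 1 mM EDTA, pH 7.5, with 100 μM NADPH, 5% DMSO, at 25 °C. Inhibitor was fixed at 40 μM; TS2 at 100 or 40 μM started the reaction. NADPH consumption was followed at 340 nm and % inhibition taken against DMSO-matched controls. Run in triplicate, mean ± SD.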

[11] = target: Trypanothione reductase (Trypanosoma brucei brucei) (UniProt P39051); experiment: Inhibition of Trypanosoma brucei trypanothione reductase at 40 uM using 100 uM TS2 as substrate in presence of NADPH by spectrophotometric method relative to control; in short: as §2

| SMILES | IC50 [1] | selectivity ratio [2] | IC50 (Leishmania donovani [3]) | IC50 (Leishmania donovani [4]) | CC50 at 48 h [5] | selectivity ratio at 72 h [6] | Survival [7] | Activity (Mus musculus) | selectivity ratio [8] | half-life [9] | inhibition [10] | inhibition [11] |
| --- | --- | --- | --- | --- | --- | --- | --- | --- | --- | --- | --- | --- |
| CC(C)(C)OC(=O)NC1CCC(NCCCN(Cc2ccccc2)Cc2ccccc2)CC1 (centres undefined) | 0.7 µM | 7.3 | 14.2 µM | 5.4 µM | 5.1 µM |  |  |  |  |  |  |  |
| CC(C)(C)OC(=O)NCCCCNCCCN(Cc1cccc(-c2ccccc2)c1)Cc1cccc(-c2ccccc2)c1 | 33.9 µM | > 2.9 | 79.5 µM | > 100 µM | > 100 µM | > 1.2 |  |  |  |  |  |  |
| N=C(N)c1ccc(OCCCCCOc2ccc(C(=N)N)cc2)cc1.O=S(=O)(O)CCO.O=S(=O)(O)CCO [PENTAMIDINE ISETHIONATE] |  |  |  |  |  |  | >30 days | Non-Toxic |  |  |  |  |
| CC(C)(C)OC(=O)NCCCCNCCCN(Cc1ccsc1)Cc1ccsc1 | 1.5 µM | 10.9 | 25.3 µM | 21.1 µM | 16.4 µM |  |  |  |  |  |  |  |
| NC1CCC(NCCCN(Cc2ccccc2)Cc2ccccc2)CC1 (centres undefined) | 2.1 µM | 3.6 | > 100 µM | 6.6 µM | 7.6 µM |  |  |  | 1.1 |  |  |  |
| CC(C)(C)OC(=O)NC1CCC(NCCCN(Cc2ccc(F)cc2)Cc2ccc(F)cc2)CC1 (centres undefined) | 0.5 µM | 8.4 | 6.8 µM | 6.8 µM | 4.2 µM |  |  |  |  |  |  |  |
| NCCCCNCCCN(Cc1ccc(F)cc1)Cc1ccc(F)cc1 | 3.5 µM | 9.4 | 70.3 µM | 35.8 µM | 33.1 µM |  |  |  |  |  |  |  |
| CC(C)(C)OC(=O)NCCCCN(CCCN(Cc1ccccc1)Cc1ccccc1)CCCN(Cc1ccccc1)Cc1ccccc1 | 0.3 µM | 41.7 | 2.5 µM | 1.5 µM | 12.5 µM | 5 |  |  | 8.3 |  |  |  |
| CC(C)(C)OC(=O)NCCCCNCCCN(Cc1ccc(OCc2ccccc2)cc1)Cc1ccc(OCc2ccccc2)cc1 | 4.7 µM | 7.1 | 26.4 µM | 42 µM | 33.3 µM | 1.3 |  |  |  |  |  |  |
| CC(C)(C)OC(=O)NCCCCNCCCN(Cc1ccc(-c2ccccc2)cc1)Cc1ccc(-c2ccccc2)cc1 | 14.4 µM | > 6.9 | 38.5 µM | 41.7 µM | > 100 µM | > 2.6 |  |  | > 2.4 |  |  |  |
| NCCCCNCCCN(Cc1cccc(-c2ccccc2)c1)Cc1cccc(-c2ccccc2)c1 | 8.7 µM | 3.5 | 35.7 µM | 27.8 µM | 30.3 µM |  |  |  | 1.1 |  |  |  |
| NCCCCN(CCCN(Cc1ccccc1)Cc1ccccc1)CCCN(Cc1ccccc1)Cc1ccccc1 | 0.9 µM | 1.3 | 57.3 µM | 22.4 µM | 1.2 µM |  |  |  |  |  |  |  |
| CC(C)(C)OC(=O)NCCCCNCCCN(Cc1ccc(F)cc1)Cc1ccc(F)cc1 | 2 µM | 4.3 | 14.7 µM | 14.5 µM | 8.7 µM |  |  |  |  |  |  |  |
| NC1CCC(N(CCCN(Cc2ccc(F)cc2)Cc2ccc(F)cc2)CCCN(Cc2ccc(F)cc2)Cc2ccc(F)cc2)CC1 (centres undefined) | 10.4 µM |  | 15.7 µM | 4.2 µM | 4.5 µM |  |  |  | 1.1 |  |  |  |
| CC(C)(C)OC(=O)NCCCCNCCCN(Cc1ccccc1)Cc1ccccc1 | 0.6 µM | 20.8 | 14.6 µM | 3.4 µM | 12.5 µM |  |  |  | 3.7 |  |  |  |
| NCCCCNCCCN(Cc1ccsc1)Cc1ccsc1 | 6.1 µM | 8.6 | > 100 µM | 59.1 µM | 52.8 µM |  |  |  |  |  |  |  |
| NCCCCNCCCN(Cc1ccc(-c2ccccc2)cc1)Cc1ccc(-c2ccccc2)cc1 | 0.2 µM | 21 | 3.9 µM | 7.1 µM | 4.2 µM | 1.1 |  |  |  | > 12 h |  |  |
| CC(C)(C)OC(=O)NCCCCN(CCCN(Cc1ccc(F)cc1)Cc1ccc(F)cc1)CCCN(Cc1ccc(F)cc1)Cc1ccc(F)cc1 | 1.9 µM | 6.3 | 6.6 µM | 16.6 µM | 12 µM | 1.8 |  |  |  |  |  |  |
| NCCCCNCCCN(Cc1ccc2ccccc2c1)Cc1ccc2ccccc2c1 | 0.4 µM | 12.2 | 5 µM | 8.7 µM | 4.9 µM |  |  |  |  |  | 47% |  |
| CC(C)(C)OC(=O)NCCCCNCCCN(Cc1ccc2ccccc2c1)Cc1ccc2ccccc2c1 | 0.8 µM | 5.4 | 3.8 µM | 6.1 µM | 4.3 µM | 1.1 |  |  |  |  | 60% | 45% |
| NCCCCN(CCCN(Cc1ccc(F)cc1)Cc1ccc(F)cc1)CCCN(Cc1ccc(F)cc1)Cc1ccc(F)cc1 | 0.1 µM | 15 | 2 µM | 6.5 µM | 1.5 µM |  |  |  |  |  | > 60% | 30% |
| CC(C)(C)OC(=O)NC1CCC(N(CCCN(Cc2ccc(F)cc2)Cc2ccc(F)cc2)CCCN(Cc2ccc(F)cc2)Cc2ccc(F)cc2)CC1 (centres undefined) | 4.2 µM | > 23.8 | 10.2 µM | 17.2 µM | > 100 µM | > 9.8 |  |  | > 5.8 |  |  |  |
| Cl.Cl.NCCS[As](SCCN)c1ccc(Nc2nc(N)nc(N)n2)cc1 |  |  |  |  |  |  | >30 days | Non-Toxic |  |  |  |  |
